≈ marks a conversion by molar mass, not a printed value. Calls of active or inactive are those of the source. No cut-off for these calls is given here.
What was measured:
[1] = test system: Candida albicans; test: Antifungal activity against Candida albicans at 25 ug/disk by paper disk method; type: functional; settings: read-out: IZ
Outline: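 Paper disk diffusion against Candida albicans with 25 µg loaded per disk; read-out is the diameter of the clear zone of inhibition, in mm.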

[2] = test system: K562; test: Cytotoxicity against human K562 cells; type: functional; settings: read-out: LC50 (the source's name)
[3] = test system: Nucleic Acid; test: Induction of Escherichia coli double stranded DNA cleavage at 10 ug/20 mL by gel electrophoresis; type: nucleic-acid assay
Outline: (§1)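 Nucleic acids (double-stranded DNA and 16S rRNA) were isolated from E. coli and exposed to compound at 10 µg/20 mL; cleavage was scored by gel electrophoresis.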

[4] = test system: Nucleic Acid; test: Induction of Escherichia coli 16S rRNA cleavage at 10 ug/20 mL by gel electrophoresis; type: nucleic-acid assay; outline: as §1

Structure (SMILES)	zone of inhibition at 25 µg/disc [1]	CC50 [2]	Activity [3]	Activity [4]
CC(C)=C1CC[N+]([O-])=C1C[C@@H](C)[C@H]1CC[C@H]2C3=CC[C@H]4[C@@H](O)[C@@H](N(C)C)CC[C@]4(C)[C@H]3CC[C@]12C [PLAKINAMINE E]	12 mm	0.2 µg/mL (≈ 0.414 µM)	Active	Active
CC(C)=C1CCN=C1C[C@@H](C)[C@H]1CC[C@H]2C3=CC[C@H]4[C@@H](O)[C@@H](N(C)C)CC[C@]4(C)[C@H]3CC[C@]12C [LOKYSTEROLAMINE A]	9 mm	0.9 µg/mL (≈ 1.93 µM)	inactive	inactive
CC(C)=C1CCN=C1C[C@@H](C)[C@H]1CC[C@H]2C3=CC[C@H]4C(=O)[C@@H](N(C)C)CC[C@]4(C)[C@H]3CC[C@]12C [PLAKINAMINE F]	8 mm	1.3 µg/mL (≈ 2.8 µM)	inactive	inactive
